Data set [1] has as its system Rattus norvegicus. As to the kind of experiment: Hypolipidemic activity was measured as reduction in rat serum triglyceride after oral administration in male Wistar rats at 50 mg / (kg day). The data set is classed as functional. The gist of the method: (§1)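 Cholesterol-fed rats given the test compound orally by gavage on the last 3 days, with controls receiving vehicle (0.5% tragacanth mucilage). After overnight starvation, rats were killed under CO2 3 h after the last dose and bled by cardiac puncture. Serum cholesterol and triglyceride were measured by autoanalyzer and expressed as percentage reduction from control levels, with Student's t test.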

In data set [2] the test system is Rattus norvegicus. As to the kind of experiment: Minimum effective dose (MED) is the dose (mg/kg)that cause significant reduction in serum cholesterol of 30% compared to concurrent controls. The format is functional. Further details: unit: mg/kg. The procedure, abridged: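 MED was calculated from the log dose/response curve as the dose giving a statistically significant 30% fall in serum cholesterol versus concurrent controls. Measured in the 3-day oral cholesterol-fed rat screen, or in a 2-week test: groups of eight young male Wistar rats on cholesterol/cholic acid-supplemented or normal diet, dosed orally by gavage daily for 14 days, vehicle 0.5% tragacanth mucilage.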

Data set [3] has as its system Rattus norvegicus. As to the kind of experiment: Hypolipidemic activity was measured as reduction in rat serum cholesterol after oral administration in male Wistar rats at 2.5 mg / (kg day). The format is functional. The gist of the method: as §1
The subject of data set [4] is Rattus norvegicus. Briefly: Hypolipidemic activity was measured as reduction in rat serum triglyceride after oral administration in male Wistar rats at 100 mg / (kg day). The data set is classed as functional. The gist of the method:
as §1

In data set [5] the test system is Rattus norvegicus. Briefly: Hypolipidemic activity was measured as reduction in rat serum triglyceride after oral administration in male Wistar rats at 2.5 mg / (kg day). The data set is classed as functional. The procedure, abridged: as §1
The subject of data set [6] is Rattus norvegicus. As to the kind of experiment: Hypolipidemic activity was measured as reduction in rat serum cholesterol after oral administration in male Wistar rats at 50 mg / (kg day). The format is functional. The gist of the method:
as §1

Data set [7] has as its system Rattus norvegicus. As to the kind of experiment: Hypolipidemic activity was measured as reduction in rat serum cholesterol after oral administration in male Wistar rats at 5 mg / (kg day). The data set is classed as functional. The gist of the method: as §1
The test system of data set [8] is Rattus norvegicus. Briefly: Hypolipidemic activity was measured as reduction in rat serum triglyceride after oral administration in male Wistar rats at 10 mg / (kg day). The data set is classed as functional. The gist of the method: as §1
The subject of data set [9] is Rattus norvegicus. As to the kind of experiment: Hypolipidemic activity was measured as reduction in rat serum triglyceride after oral administration in male Wistar rats at 5 mg / (kg day). The format is functional. The procedure, abridged:
as §1

The subject of data set [10] is Rattus norvegicus. Briefly: Hypolipidemic activity was measured as reduction in rat serum cholesterol after oral administration in male Wistar rats at 10 mg / (kg day). The data set is classed as functional. The gist of the method: as §1
Data set [11] in a line: The therapeutic safety margin (TSM) is the ratio of the minimum lethal dose (mg/kg)to the MED. The format is ADME, organism-based. Conditions: in vivo. The gist of the method: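 Young male Wistar rats, eight per group, on cholesterol/cholic acid-supplemented or normal diet; graded oral gavage doses daily for 14 days; vehicle controls (0.5% tragacanth mucilage). Mortalities recorded to give the minimum lethal daily dose. After overnight fasting, serum cholesterol assayed by autoanalyzer. MED is the dose giving a significant (t test) 30% cholesterol fall, from the log dose/response curve. TSM = minimum lethal dose/MED.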

In data set [12] the test system is Rattus norvegicus. As to the kind of experiment: Hypolipidemic activity was measured as reduction in rat serum cholesterol after oral administration in male Wistar rats at 100 mg/(kg day). The data set is classed as functional. The gist of the method: as §1

The record followed here is ChEMBL document CHEMBL1122607, “Heterocyclic analogues of chlorcyclizine with potent hypolipidemic activity” (J Med Chem, 1984).

Molecules are shown by their SMILES.

In the case of `CC(C)c1ccc(C(c2ccns2)N2CCN(C)CC2)cc1` (configuration not stated), the Reduction in [1] is 67%; in data set [3], 26%; in [4], 81%; in data set [5] it was 15%; in data set [6] it was 82%; in data set [7], 39%. Also, the Reduction in [8] came out at 63%; in data set [9] it was 29%; in data set [10] it was 57%; in [12], 86%. The MED in data set [2] was found to be 6. Also, the therapeutic safety margin (minimum lethal dose / MED) in [11] was 14.
